Data set [1] deals with Amyloid-beta precursor protein (Homo sapiens) (UniProt P05067). The experiment in a line: Potency index, ratio of compound effect to rifampicin effect for inhibition of amyloid beta (1 to 42) (unknown origin) self-induced aggregation at 100 uM.
Data set [2] has as its system PC-12. The experiment in a line: Neuroprotection against H2O2-induced cell death in rat PC12 cells assessed as cell viability at 0.1 uM preincubated for 3 hrs followed by H2O2 stimulation measured after 2 hrs by MTT assay (reference value: 25.2 to 41.8%). It is filed as functional. To be noted: read-out: Activity.
In data set [3] the test system is PC-12. The experiment in a line: Neuroprotection against H2O2-induced cell death in rat PC12 cells assessed as cell viability at 20 uM preincubated for 3 hrs followed by H2O2 stimulation measured after 2 hrs by MTT assay (reference value: 25.2 to 41.8%). The data set is classed as functional. The note with it: read-out: Activity. (In general: Tetrazolium assays rely on reduction of a dye to a coloured formazan, in cell work by metabolically active cells.)

Another data set deals with Cholinesterase (Equus caballus, UniProt P81908). The data set is described as follows: Inhibition of equine serum BuChE using butyrylthiocholine iodide as substrate pretreated for 5 mins followed by substrate addition by Ellman's method. Put shortly:
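Ellman assay with horse serum BuChE (5 IU/mL) in 0.1 M phosphate buffer pH 8.0 with DTNB. Compound was preincubated with enzyme 5 min, then butyrylthiocholine iodide was added. Absorbance read at 412 nm. IC50 from a log concentration vs % inhibition curve; triplicate runs.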
(In general: Ellman's reagent forms a yellow product with free thiols.)

A short description of data set [4]: Metal chelating activity assessed as compound-Cu2+ complex formation at 20 uM after 30 mins by UV-visible spectrophotometric analysis. In a few lines: (§1)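 Compound (final 20 µM in methanol) mixed with metal salt (CuCl2, FeSO4, ZnCl2, AlCl3, MgCl2 or CaCl2, final 20 µM in methanol). After 30 min at room temperature, UV spectra recorded from 200 to 500 nm in 1-cm quartz cells on a dual-beam spectrophotometer.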

In data set [5] the test system is PC-12. The data set is described as follows: Inhibition of H2O2-induced ROS generation in rat PC12 cells assessed as intracellular ROS level at 50 uM preincubated for 6 hrs followed by H2O2 addition measured after 18 hrs by DCFH-DA staining based fluorimetric method relative to control. The arrangement: scale not given: the % may be the effect or the level left. It is filed as functional. In a few lines:
(§2)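 PC12 cells at 1×10^4/well in RPMI with 10% FBS and penicillin/streptomycin, 24 h at 37 °C, 5% CO2. Test samples (1, 5, 10, 50 µM; ≤0.5% DMSO) for 6 h, PBS wash, then H2O2 150 µM for 18 h. Loaded with 10 µM DCFH-DA for 30 min at 37 °C in the dark, washed twice. DCF fluorescence read at ex 485/em 528 nm as % of untreated control. Three independent experiments, mean ± SEM.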

Data set [6] has as its system PC-12. The experiment in a line: Inhibition of H2O2-induced ROS generation in rat PC12 cells assessed as intracellular ROS level at 10 uM preincubated for 6 hrs followed by H2O2 addition measured after 18 hrs by DCFH-DA staining based fluorimetric method relative to control. The data set is classed as functional. The arrangement: scale not given: the % may be the effect or the level left. In a few lines: as §2

Data set [7] is described as follows: Metal chelating activity assessed as compound-Ca2+ complex formation at 20 uM after 30 mins by UV-visible spectrophotometric analysis. In a few lines: as §1
A short description of data set [8]: Metal chelating activity assessed as compound-Al3+ complex formation at 20 uM after 30 mins by UV-visible spectrophotometric analysis. In a few lines:
as §1

For data set [9], the system named is PC-12. The data set is described as follows: Inhibition of H2O2-induced ROS generation in rat PC12 cells assessed as intracellular ROS level at 1 uM preincubated for 6 hrs followed by H2O2 addition measured after 18 hrs by DCFH-DA staining based fluorimetric method relative to control. It is filed as functional. The arrangement: scale not given: the % may be the effect or the level left. In a few lines:
as §2

Data set [10] concerns the target Acetylcholinesterase (Homo sapiens) (UniProt P22303). The data set is described as follows: Potency index, ratio of compound effect to donepezil effect for inhibition of recombinant human AChE-induced amyloid beta (1 to 42) aggregation at 100 uM. In a few lines:
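Prefibrillated Aβ1-42 (prepared 72 h at 37 °C in PBS/1% ammonium hydroxide) was coincubated with human recombinant AChE (0.01 u/mL) in 0.05 M KP buffer pH 7.4, 37 °C, 48 h, with or without compound or donepezil at 100 µM. ThT added; fluorescence read at ex 448/em 490 nm. % inhibition from intensities with vs without inhibitor; three experiments.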

Data set [11] deals with PC-12. The experiment in a line: Neuroprotection against H2O2-induced cell death in rat PC12 cells assessed as cell viability at 10 uM preincubated for 3 hrs followed by H2O2 stimulation measured after 2 hrs by MTT assay (reference value: 25.2 to 41.8%). The data set is classed as functional. The note with it: read-out: Activity.
Data set [12] concerns PC-12. The data set is described as follows: Inhibition of H2O2-induced ROS generation in rat PC12 cells preincubated for 6 hrs followed by H2O2 addition measured after 18 hrs by DCFH-DA staining based fluorimetric method. It is filed as functional, cell-based. Put shortly:
as §2

Another data set deals with Acetylcholinesterase (Electrophorus electricus, UniProt O42275). The experiment in a line: Non-competitive inhibition of electric eel AChE using varying levels of acetylthiocholine iodide as substrate pretreated for 5 mins followed by substrate addition by Lineweaver-Burk plot analysis.
The subject of data set [13] is PC-12. The experiment in a line: Neuroprotection against H2O2-induced cell death in rat PC12 cells assessed as cell viability at 1 uM preincubated for 3 hrs followed by H2O2 stimulation measured after 2 hrs by MTT assay (reference value: 25.2 to 41.8%). It is filed as functional. The note with it: read-out: Activity.
Data set [14] concerns PC-12. The data set is described as follows: Neuroprotection against H2O2-induced cell death in rat PC12 cells assessed as increase in cell viability preincubated for 3 hrs followed by H2O2 stimulation measured after 2 hrs by MTT assay. The data set is classed as functional, cell-based.
The subject of data set [15] is PC-12. The data set is described as follows: Inhibition of H2O2-induced ROS generation in rat PC12 cells assessed as intracellular ROS level at 5 uM preincubated for 6 hrs followed by H2O2 addition measured after 18 hrs by DCFH-DA staining based fluorimetric method relative to control. It is filed as functional. Also noted: scale not given: the % may be the effect or the level left. Put shortly:
as §2

Data set [16] is described as follows: Metal chelating activity assessed as compound-Zn2+ complex formation at 20 uM after 30 mins by UV-visible spectrophotometric analysis. Put shortly: as §1
Data set [17] deals with PC-12. The data set is described as follows: Cytotoxicity against rat PC12 cells assessed as effect on cell viability at 1 to 50 uM by MTT assay. The data set is classed as cell-based. To be noted: pc-12, 50 µM.
A short description of data set [18]: Inhibition of soybean 15-LOX assessed as reduction in conversion of linoleic acid to 13-hydroperoxylinoleic acid by spectrophotometric method. The arrangement: species or system Glycine max. Put shortly:
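Soybean lipoxygenase type 1-B (final 167 U/mL) with compound (DMSO stock diluted in 0.1 M phosphate buffer pH 8) and linoleic acid (134 mM in ethanol) at room temperature. Formation of 13-hydroperoxylinoleic acid followed spectrophotometrically at 234 nm.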

The nature of data set [19]: Metal chelating activity assessed as compound-Fe2+ complex formation at 20 uM after 30 mins by UV-visible spectrophotometric analysis. In a few lines:
as §1

Data set [20] deals with Amyloid-beta precursor protein (Homo sapiens) (UniProt P05067). The data set is described as follows: Potency index, ratio of compound effect to donepezil effect for inhibition of amyloid beta (1 to 42) (unknown origin) self-induced aggregation at 100 uM.
Data set [21] has as its system PC-12. The data set is described as follows: Neuroprotection against H2O2-induced cell death in rat PC12 cells assessed as cell viability at 5 uM preincubated for 3 hrs followed by H2O2 stimulation measured after 2 hrs by MTT assay (reference value: 25.2 to 41.8%). The data set is classed as functional. To be noted: read-out: Activity.
The next data set relates to SH-SY5Y. The data set is described as follows: Neuroprotection against H2O2-induced cell death in human SH-SY5Y cells assessed as cell viability at 10 uM preincubated for 3 hrs followed by H2O2 addition measured after 24 hrs by MTT assay relative to control. It is filed as functional. To be noted: read-out: Activity. In a few lines:
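SH-SY5Y cells grown in DMEM with 10% FBS, 1% L-glutamine and antibiotics, 5×10^3/well. Compound (10 or 50 µM) for 3 h before 250 µM H2O2, then 24 h incubation. MTT read at 570 nm after DMSO solubilization. Viability as blank-corrected % of untreated control; three independent experiments, mean ± SEM.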

Activity calls are given as the source filed them. No cut-off for these calls is given here.

Chain of Amyloid-beta precursor protein (Homo sapiens) (P05067 whole entry): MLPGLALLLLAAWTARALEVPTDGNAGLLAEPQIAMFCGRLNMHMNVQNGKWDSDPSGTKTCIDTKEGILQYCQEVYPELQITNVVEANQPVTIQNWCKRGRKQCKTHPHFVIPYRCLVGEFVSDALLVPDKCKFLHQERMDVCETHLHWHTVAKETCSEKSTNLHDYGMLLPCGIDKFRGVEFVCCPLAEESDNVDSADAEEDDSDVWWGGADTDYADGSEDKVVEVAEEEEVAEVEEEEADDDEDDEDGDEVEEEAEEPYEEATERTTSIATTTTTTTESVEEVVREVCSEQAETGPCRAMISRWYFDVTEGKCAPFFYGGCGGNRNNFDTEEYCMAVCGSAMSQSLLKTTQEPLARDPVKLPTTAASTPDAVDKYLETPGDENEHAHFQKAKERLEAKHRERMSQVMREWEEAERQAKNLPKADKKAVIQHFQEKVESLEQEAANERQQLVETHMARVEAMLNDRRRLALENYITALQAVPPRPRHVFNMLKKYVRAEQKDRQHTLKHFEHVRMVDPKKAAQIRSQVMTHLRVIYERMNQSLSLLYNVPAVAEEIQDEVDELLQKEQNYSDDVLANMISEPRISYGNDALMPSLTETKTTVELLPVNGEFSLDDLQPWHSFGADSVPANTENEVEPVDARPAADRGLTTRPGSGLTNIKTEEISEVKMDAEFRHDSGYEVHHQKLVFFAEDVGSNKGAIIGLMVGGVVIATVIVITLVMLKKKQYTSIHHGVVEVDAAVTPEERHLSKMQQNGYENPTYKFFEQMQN
Chain of Acetylcholinesterase (O42275 whole entry): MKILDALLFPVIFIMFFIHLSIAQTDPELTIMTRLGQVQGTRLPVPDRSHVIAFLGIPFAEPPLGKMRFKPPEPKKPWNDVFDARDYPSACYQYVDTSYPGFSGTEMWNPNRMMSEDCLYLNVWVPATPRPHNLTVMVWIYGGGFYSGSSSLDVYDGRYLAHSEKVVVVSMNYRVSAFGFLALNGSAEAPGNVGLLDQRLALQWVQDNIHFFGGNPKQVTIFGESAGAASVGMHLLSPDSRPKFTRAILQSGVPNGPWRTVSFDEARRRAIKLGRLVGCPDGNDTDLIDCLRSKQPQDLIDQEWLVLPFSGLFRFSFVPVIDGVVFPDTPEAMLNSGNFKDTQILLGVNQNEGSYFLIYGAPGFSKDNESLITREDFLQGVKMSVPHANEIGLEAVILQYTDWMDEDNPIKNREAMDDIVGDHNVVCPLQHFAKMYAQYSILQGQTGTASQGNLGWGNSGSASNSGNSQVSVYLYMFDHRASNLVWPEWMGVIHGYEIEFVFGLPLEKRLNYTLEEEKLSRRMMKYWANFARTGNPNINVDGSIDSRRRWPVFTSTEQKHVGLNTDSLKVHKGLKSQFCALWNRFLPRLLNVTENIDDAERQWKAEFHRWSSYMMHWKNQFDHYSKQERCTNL
Chain of Acetylcholinesterase (Homo sapiens) (P22303 whole entry): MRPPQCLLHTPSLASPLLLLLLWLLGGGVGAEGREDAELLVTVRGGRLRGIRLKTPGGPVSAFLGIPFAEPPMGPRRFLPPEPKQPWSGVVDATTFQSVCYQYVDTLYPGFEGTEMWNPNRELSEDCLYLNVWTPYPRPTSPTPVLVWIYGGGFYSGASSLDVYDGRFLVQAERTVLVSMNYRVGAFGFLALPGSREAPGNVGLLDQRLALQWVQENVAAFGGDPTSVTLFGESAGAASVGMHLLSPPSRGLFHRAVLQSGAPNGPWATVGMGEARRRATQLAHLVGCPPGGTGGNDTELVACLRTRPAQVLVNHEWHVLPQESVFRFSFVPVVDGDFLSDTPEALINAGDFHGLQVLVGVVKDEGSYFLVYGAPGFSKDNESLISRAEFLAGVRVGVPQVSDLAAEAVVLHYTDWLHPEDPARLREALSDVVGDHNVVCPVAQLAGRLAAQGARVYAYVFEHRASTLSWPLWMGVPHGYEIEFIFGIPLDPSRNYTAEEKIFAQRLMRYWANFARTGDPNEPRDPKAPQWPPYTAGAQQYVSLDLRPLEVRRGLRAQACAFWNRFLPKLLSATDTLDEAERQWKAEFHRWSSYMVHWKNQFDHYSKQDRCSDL
Chain of Cholinesterase (P81908 whole entry): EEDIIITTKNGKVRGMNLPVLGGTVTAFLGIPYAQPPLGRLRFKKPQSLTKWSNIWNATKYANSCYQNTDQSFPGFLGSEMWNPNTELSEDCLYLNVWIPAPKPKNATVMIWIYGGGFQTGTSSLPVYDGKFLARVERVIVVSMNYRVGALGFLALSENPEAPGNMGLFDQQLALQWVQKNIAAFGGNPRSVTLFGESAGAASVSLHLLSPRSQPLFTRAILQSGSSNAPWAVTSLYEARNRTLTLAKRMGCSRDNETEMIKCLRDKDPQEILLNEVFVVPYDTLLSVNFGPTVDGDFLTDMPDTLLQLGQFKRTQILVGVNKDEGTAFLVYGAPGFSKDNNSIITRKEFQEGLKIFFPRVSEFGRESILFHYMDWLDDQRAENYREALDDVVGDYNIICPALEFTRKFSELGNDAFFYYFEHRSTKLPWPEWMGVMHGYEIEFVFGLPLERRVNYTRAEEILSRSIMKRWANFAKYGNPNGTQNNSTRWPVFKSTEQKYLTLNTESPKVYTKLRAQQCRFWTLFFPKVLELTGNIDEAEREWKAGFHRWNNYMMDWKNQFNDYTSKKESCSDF

By IC50 is commonly meant the concentration that inhibits the measured activity by half. Broadly, the Ki is the equilibrium dissociation constant of an inhibitor or competing ligand from its target. As to `COc1ccc(-c2cc3ccc(OCCCn4cc(CNC(=O)CCCCC5CCSS5)nn4)cc3oc2=O)cc1OC` (centres undefined), the Ratio in data set [1], in data set [10] and in [20] was 2 throughout. Moreover, the viability at 0.1 µM in the data set with PC-12 [2] was found to be 36.4%. For the same compound, in the data set on PC-12 [3], the viability at 20 µM came out at 45.6%. Moreover, the IC50 on Cholinesterase is 49.4 µM; in data set [18] it was above 100 µM. Besides, the outcome in data set [4] and in [19] was Active. Besides, the Activity was 91.6% with PC-12 [5]; 43.04% with PC-12 [6]; 88.84% in the data set with PC-12 [9]; “Dose-dependent effect” in the data set on PC-12 [14]; 79.32% with PC-12 [15]; “Non-Toxic” in the data set with PC-12 [17]. The result in [7], in data set [8] and in data set [16] was inactive. Moreover, the viability at 10 µM with PC-12 [11] came to 43.5%; with SH-SY5Y it was 64%. Also, the inhibition entry in the data set with PC-12 [12] is “Dose-dependent effect”. Also, the Ki on Acetylcholinesterase worked out at 6.91 µM. In the data set on PC-12 [13], the viability at 1 µM worked out at 39.3%. The viability at 5 µM in the data set with PC-12 [21] amounted to 40.6%.

Values taken from ChEMBL document CHEMBL4152262, “Design, synthesis and evaluation of novel multi-target-directed ligands for treatment of Alzheimer's disease based on coumarin and lipoic acid scaffolds” (Eur J Med Chem, 2018).
